Experimental data as given in ChEMBL document CHEMBL1156940, “Modified cap group suberoylanilide hydroxamic acid histone deacetylase inhibitor derivatives reveal improved selective antileukemic activity” (J Med Chem, 2010).
Active and inactive are the calls of the source. The rule behind the calls is not given here.

Tests used:
SK-BR-3 = test: Antiproliferative activity against human SK-BR-3 cells after 48 hrs by cell titer-glo assay; assay type: functional, cell-based; conditions: SK-BR-3, 48 h
HT-29 = test: Antiproliferative activity against human HT-29 cells after 48 hrs by cell titer-glo assay; assay type: functional, cell-based; conditions: HT-29, 48 h
U-937 = test: Antiproliferative activity against human U937 cells after 48 hrs by cell titer-glo assay; assay type: functional, cell-based; conditions: U-937, 48 h
Outline: (§1)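 Cells kept in RPMI-1640 with 10% FBS at 37 °C, 5% CO2. 10^4 suspension cells were plated immediately before dosing. Compounds were added at 0.1–100 µM, final 1% DMSO, with DMSO vehicle control, and incubated 48 h. CellTiter-Glo luminescence was read. EC50 is the dose reducing luminescence to 50% of untreated cultures.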

Jurkat = test: Antiproliferative activity against human Jurkat JA16 cells after 48 hrs by cell titer-glo assay; assay type: functional, cell-based
HL-60 = test: Antiproliferative activity against human HL60 cells after 48 hrs by cell titer-glo assay; assay type: functional, cell-based; conditions: HL-60, 48 h
K562 = test: Antiproliferative activity against human K562 cells after 48 hrs by cell titer-glo assay; assay type: functional, cell-based; conditions: K562, 48 h; outline: as §1
[1] = Therapeutic ratio, EC50 for human PBMC to EC50 for human 937 cells; conditions: human PBMC versus human 937 cells
[2] = biological target: Histone deacetylase 1 (Homo sapiens) (UniProt Q13547); test: Inhibition of recombinant FLAG-tagged HDAC1 assessed as [3H]acetic acid release preincubated for 30 mins measured after 2 hrs by scintillation counting
Outline: (§2)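 FLAG-tagged HDAC1 or HDAC6 was immunopurified from stably expressing cell lines and washed in HDAC buffer (10 mM Tris-HCl pH 8.0, 10 mM NaCl, 10% glycerol). Enzyme was preincubated with inhibitor (1 µM) for 30 min at 4 °C, then given 20 000 cpm [3H]peracetylated H4 peptide for 2 h at 37 °C. The reaction was stopped with acetic acid/HCl, extracted into ethyl acetate, and released [3H]acetate counted by scintillation.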

[3] = biological target: T1, Protein deacetylase HDAC6 (Homo sapiens) (UniProt Q9UBN7); test: Inhibition of recombinant FLAG-tagged HDAC6 assessed as [3H]acetic acid release preincubated for 30 mins measured after 2 hrs by scintillation counting; outline: as §2
T1 sequence (whole entry): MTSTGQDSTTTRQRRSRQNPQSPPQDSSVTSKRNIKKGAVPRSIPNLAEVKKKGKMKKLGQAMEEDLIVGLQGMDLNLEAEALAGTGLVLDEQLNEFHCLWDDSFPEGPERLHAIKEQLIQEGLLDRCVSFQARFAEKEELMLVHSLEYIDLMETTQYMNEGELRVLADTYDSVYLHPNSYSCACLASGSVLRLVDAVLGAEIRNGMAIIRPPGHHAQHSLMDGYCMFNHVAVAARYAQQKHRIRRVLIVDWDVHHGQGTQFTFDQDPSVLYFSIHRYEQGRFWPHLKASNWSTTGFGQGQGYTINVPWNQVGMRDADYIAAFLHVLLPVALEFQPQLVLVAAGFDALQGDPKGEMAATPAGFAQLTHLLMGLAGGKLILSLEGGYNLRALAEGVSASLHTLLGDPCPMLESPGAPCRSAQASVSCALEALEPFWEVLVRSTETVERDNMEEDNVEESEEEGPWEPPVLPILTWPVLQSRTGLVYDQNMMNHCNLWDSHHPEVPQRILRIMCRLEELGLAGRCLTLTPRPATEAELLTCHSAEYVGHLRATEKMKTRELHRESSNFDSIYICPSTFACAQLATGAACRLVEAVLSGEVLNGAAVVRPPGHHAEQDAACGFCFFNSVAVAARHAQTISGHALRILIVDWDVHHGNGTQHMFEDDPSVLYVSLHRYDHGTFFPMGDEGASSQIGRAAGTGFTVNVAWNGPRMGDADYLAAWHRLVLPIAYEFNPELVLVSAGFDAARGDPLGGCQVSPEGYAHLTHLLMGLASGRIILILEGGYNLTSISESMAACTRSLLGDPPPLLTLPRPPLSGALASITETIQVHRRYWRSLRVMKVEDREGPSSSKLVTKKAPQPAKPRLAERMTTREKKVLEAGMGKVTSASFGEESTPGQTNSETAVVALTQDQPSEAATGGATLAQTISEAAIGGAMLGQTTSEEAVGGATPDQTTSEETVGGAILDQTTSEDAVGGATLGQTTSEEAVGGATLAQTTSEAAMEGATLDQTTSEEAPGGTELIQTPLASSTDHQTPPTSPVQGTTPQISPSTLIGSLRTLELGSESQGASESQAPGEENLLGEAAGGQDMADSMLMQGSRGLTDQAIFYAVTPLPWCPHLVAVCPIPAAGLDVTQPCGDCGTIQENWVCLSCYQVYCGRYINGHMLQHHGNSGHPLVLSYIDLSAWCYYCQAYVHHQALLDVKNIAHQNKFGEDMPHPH

Mus musculus [4] = test: Toxicity in FVB mouse assessed as mortality at 50 mg/kg, po administered 5 times per week for 2 weeks; assay type: organism-based; design: dose 50 mg/kg, route oral; conditions: in vivo, 336 h
Outline: (§3)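 8-week-old Fvb mice, SPF-housed in ventilated cages with acidified water, randomly assigned (n = 3 per group) to compound or solvent-only vehicle. Dosing was by oral gavage five times weekly for 2 weeks. Survival was monitored with body weight and blood counts during dosing, and deaths were also recorded during the month after treatment stopped.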

Mus musculus [5] = test: Toxicity in FVB mouse assessed as mortality at 50 mg/kg, po administered 5 times per week for 2 weeks measured up to 1 month; assay type: organism-based; design: dose 50 mg/kg, route oral; conditions: in vivo, 336 h; outline: as §3
Mus musculus [6] = test: Toxicity in FVB mouse assessed as effect on number of platelets at 50 mg/kg, po administered 5 times per week for 2 weeks measured during test (reference value: 454 +/- 93 10^3/mm^3); assay type: organism-based; design: dose 50 mg/kg, route oral; conditions: in vivo, 336 h
Outline: (§4)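 8-week-old FVB mice were housed specific-pathogen-free and randomly assigned, n = 3 per group. They received 50 mg/kg compound or vehicle alone by oral gavage, five times weekly for 2 weeks. Body weight and survival were monitored. Differential blood counts came from nonlethal retro-orbital bleeds before study (J-5), during study (J5) and at end point (J12). Values are means ± spread for n = 3.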

Mus musculus [7] = test: Toxicity in FVB mouse assessed as effect on number of platelets at 50 mg/kg, po administered 5 times per week for 2 weeks (reference value: 514 +/- 42.8 10^3/mm^3); assay type: organism-based; design: dose 50 mg/kg, route oral; conditions: in vivo, 336 h; outline: as §4
Mus musculus [8] = test: Toxicity in FVB mouse assessed as effect on mean platelet volume at 50 mg/kg, po administered 5 times per week for 2 weeks measured during test (reference value: 8.4 +/- 0.5 microm^3); assay type: organism-based; design: dose 50 mg/kg, route oral; conditions: in vivo, 336 h; outline: as §4
Mus musculus [9] = test: Toxicity in FVB mouse assessed as effect on mean platelet volume at 50 mg/kg, po administered 5 times per week for 2 weeks (reference value: 8.8 +/- 0.1 microm^3); assay type: organism-based; design: dose 50 mg/kg, route oral; conditions: in vivo, 336 h; outline: as §4
Mus musculus [10] = test: Toxicity in FVB mouse assessed as effect on number of RBC at 50 mg/kg, po administered 5 times per week for 2 weeks measured during test (reference value: 8.1 +/- 0.2 10^6/mm^3); assay type: organism-based; design: dose 50 mg/kg, route oral; conditions: in vivo, 336 h; outline: as §4
Mus musculus [11] = test: Toxicity in FVB mouse assessed as effect on number of RBC at 50 mg/kg, po administered 5 times per week for 2 weeks (reference value: 7.7 +/- 0.1 10^6/mm^3); assay type: organism-based; design: dose 50 mg/kg, route oral; conditions: in vivo, 336 h; outline: as §4
Mus musculus [12] = test: Toxicity in FVB mouse assessed as effect on mean cell volume of red cells at 50 mg/kg, po administered 5 times per week for 2 weeks measured during test (reference value: 43.7 +/- 0.4 microm^3); assay type: organism-based; design: dose 50 mg/kg, route oral; conditions: in vivo, 336 h; outline: as §4
Mus musculus [13] = test: Toxicity in FVB mouse assessed as effect on number of WBC at 50 mg/kg, po administered 5 times per week for 2 weeks measured during test (reference value: 9.1 +/- 0.2 10^3/mm^3); assay type: organism-based; design: dose 50 mg/kg, route oral; conditions: in vivo, 336 h; outline: as §4
Mus musculus [14] = test: Toxicity in FVB mouse assessed as effect on number of WBC at 50 mg/kg, po administered 5 times per week for 2 weeks (reference value: 9.1 +/- 0.2 10^3/mm^3); assay type: organism-based; design: dose 50 mg/kg, route oral; conditions: in vivo, 336 h; outline: as §4
Mus musculus [15] = test: Toxicity in FVB mouse assessed as effect on hematocrit at 50 mg/kg, po administered 5 times per week for 2 weeks measured during test; assay type: organism-based; design: dose 50 mg/kg, route oral; conditions: in vivo, 336 h; outline: as §4
Mus musculus [16] = test: Toxicity in FVB mouse assessed as effect on hematocrit at 50 mg/kg, po administered 5 times per week for 2 weeks; assay type: organism-based; design: dose 50 mg/kg, route oral; conditions: in vivo, 336 h; outline: as §4
Mus musculus [17] = test: Toxicity in FVB mouse assessed as effect on body weight at 50 mg/kg, po administered 5 times per week for 2 weeks measured during test; assay type: organism-based; design: dose 50 mg/kg, route oral; conditions: in vivo, 336 h; outline: as §4
Mus musculus [18] = test: Toxicity in FVB mouse assessed as effect on body weight at 50 mg/kg, po administered 5 times per week for 2 weeks; assay type: organism-based; design: dose 50 mg/kg, route oral; conditions: in vivo, 336 h; outline: as §4
Mus musculus [19] = test: Toxicity in FVB mouse assessed as effect on mean cell volume of red cells at 50 mg/kg, po administered 5 times per week for 2 weeks (reference value: 43.9 +/- 0.5 microm^3); conditions: in vivo, 336 h

Chain of Histone deacetylase 1 (Homo sapiens) (Q13547 whole entry): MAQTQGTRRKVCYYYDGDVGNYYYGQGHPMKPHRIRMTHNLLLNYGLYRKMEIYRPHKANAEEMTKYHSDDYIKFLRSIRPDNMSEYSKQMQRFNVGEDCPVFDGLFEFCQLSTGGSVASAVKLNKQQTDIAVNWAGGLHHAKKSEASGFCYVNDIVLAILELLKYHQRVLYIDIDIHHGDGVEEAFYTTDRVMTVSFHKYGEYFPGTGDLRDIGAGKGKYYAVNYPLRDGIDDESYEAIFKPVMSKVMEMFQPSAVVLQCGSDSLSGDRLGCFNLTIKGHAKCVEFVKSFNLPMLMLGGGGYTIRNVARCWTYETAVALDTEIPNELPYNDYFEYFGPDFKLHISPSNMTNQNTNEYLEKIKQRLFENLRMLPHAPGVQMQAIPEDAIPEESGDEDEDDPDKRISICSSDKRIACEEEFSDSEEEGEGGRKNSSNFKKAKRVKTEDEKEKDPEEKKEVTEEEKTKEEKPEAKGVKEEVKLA

SMILES	EC50 (SK-BR-3) [nM]	EC50 (HT-29) [nM]	EC50 (U-937) [nM]	EC50 (Jurkat) [nM]	EC50 (HL-60) [nM]	EC50 (K562) [nM]	selectivity ratio [1]	Activity [2]	Activity [3]	Activity (Mus musculus [4])	Activity (Mus musculus [5])	Activity (Mus musculus [6])	Activity (Mus musculus [7])	Activity (Mus musculus [8]) [um3]	Activity (Mus musculus [9]) [um3]	Activity (Mus musculus [10])	Activity (Mus musculus [11])	Activity (Mus musculus [12]) [um3]	Activity (Mus musculus [13])	Activity (Mus musculus [14])	further results
O=C(CCCCCCC(=O)Nc1cc2ccc3cccc4ccc(c1)c2c34)NO	1200	1400	300	180	350	800	15	Active	Active	–	–	–	–	–	–	–	–	–	–	–	–
O=C(CCCCCCC(=O)Nc1ccc(I)cc1)NO	1100	950	120	240	850	1300	30	Active	Active	Non-toxic	Non-toxic	478.3 10^3/mm3	537 10^3/mm3	8.6	8.7	8.02 10^6/mm3	6.9 10^6/mm3	43.9	7.5 10^3/mm3	7.5 10^3/mm3	Activity (Mus musculus [15]): 35.2%; Activity (Mus musculus [16]): 30.2%; Activity (Mus musculus [17]): 99.7%; Activity (Mus musculus [18]): 97.8%; Activity (Mus musculus [19]): 43.7 um3
O=C(CCCCCCC(=O)Nc1ccccc1)NO [VORINOSTAT]	–	–	820	–	–	2200	–	–	–	Non-toxic	Non-toxic	617 10^3/mm3	538 10^3/mm3	7.7	8.4	8.3 10^6/mm3	7.6 10^6/mm3	44.1	5.9 10^3/mm3	8.3 10^3/mm3	Activity (Mus musculus [15]): 36.5%; Activity (Mus musculus [16]): 33.7%; Activity (Mus musculus [17]): 94.9%; Activity (Mus musculus [18]): 96.2%; Activity (Mus musculus [19]): 44.5 um3
